How the values were obtained:
HeLa cells = assay: MTT cytotoxicity assay, HeLa; assay type: cell-based; settings: Homo sapiens, 72 h, read-out: IC50 cytotoxicity against HeLa cells
Outline: (§1)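 MTT assay: cells cultured at 37 °C in 5% CO2 with 10% FBS and penicillin/streptomycin, HeLa in DMEM and MCF-7 in RPMI 1640. Seeded at 5,000 cells/well and left to adhere 24 h, then exposed 72 h to 0.1, 1, 10 and 100 µM test compound, diluted from 10 mM DMSO stocks in medium. MTT (5 mg/mL) added for 3 h, formazan dissolved in DMSO, absorbance read. Blank-corrected % survival taken relative to untreated cells; IC50 calculated; mean ± SD, n = 3; doxorubicin as positive control.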

[1] = system: MCF-7 breast cancer cells; assay: MTT cytotoxicity assay, MCF-7; assay type: cell-based; settings: Homo sapiens, MCF7, 72 h, read-out: IC50 cytotoxicity against MCF-7 cells
Outline: as §1

[2] = system: Hsp90 protein level in MCF-7 cells; assay: Hsp90 protein level assay; assay type: cell-based, human; settings: 10 µM, control (untreated) cells 5.54 ng/mL
Outline: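 Sandwich ELISA kit quantifying intracellular Hsp90 in MCF-7 cells against untreated cells. Standards and samples incubated 2 h at 37 °C, then biotinylated antibody 1 h at 37 °C, three washes, HRP-avidin 1 h at 37 °C, washes, TMB 15–30 min at 37 °C. Stop solution added and absorbance read at 450 nm. Experiment run in triplicate (n = 3); significance set at p < 0.05.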

Compound	IC50 (HeLa cells) [µM]	IC50 [1] [µM]	Hsp90 protein level after treatment [2] [ng/mL]
COc1ccc(-c2noc(N)c2C#N)c(OC)c1 [compound 1, 5-amino-(2,4-dimethoxyphenyl) isoxazole-4-carbonitrile]	7.91	0.31	4.85
COc1ccc(-c2noc(NC(=O)c3ccc(Cl)cc3)c2C#N)c(OC)c1 [compound 3, N-(4-cyano-3-(2,4-dimethoxyphenyl)isoxazol-5-yl)-4-chlorobenzamide]	3.61	68.3	–
COc1ccc(-c2noc(NC(=O)c3ccc(C(F)(F)F)cc3)c2C#N)c(OC)c1 [compound 4, N-(4-cyano-3-(2,4-dimethoxyphenyl)isoxazol-5-yl)-4-(trifluoromethyl)benzamide]	19.4	50.6	2.81
C=CCNC1=C2C[C@@H](C)C[C@H](OC)[C@H](O)[C@@H](C)/C=C(\C)[C@H](OC(N)=O)[C@@H](OC)/C=C\C=C(/C)C(=O)NC(=CC1=O)C2=O [17-AAG, Tanespimycin, reference compound]	–	0.1	–
COc1ccc(-c2noc(NC(=O)c3ccccc3)c2C#N)c(OC)c1 [compound 2, N-(4-cyano-3(2,4-dimethoxyphenyl)isoxazol-5-yl) benzamide]	> 100	≥ 100	–
COc1ccc(-c2noc(NC(=O)c3ccc(F)cc3)c2C#N)c(OC)c1 [compound 8, N-(4-cyano-3(2,4-dimethoxyphenyl)isoxazol-5-yl)-4-fluorobenzamide]	31.9	54.1	–

From article PMC11564562 (Scientific Reports, 2024)
